The values that follow come from ChEMBL document CHEMBL5338811, “Computational Design, Synthesis, and Biological Evaluation of Diimidazole Analogues Endowed with Dual PCSK9/HMG-CoAR-Inhibiting Activity” (J Med Chem, 2023).

The source made the active and inactive calls.

One series deals with HepG2. Put plainly: Cytotoxicity against human HepG2 cells assessed as reduction in cell viability upto 10 uM after 48 hrs by MTT assay. Format: toxicity, cell-based. Particulars: hepg2, 48 h. In outline:
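HepG2 cells treated 48 h with compound at 0.1–10,000 nM; viability read by MTT versus untreated control cells. Mean ± SD of three experiments run in triplicate.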
(In general: Tetrazolium dyes change colour on reduction, which living cells bring about.)

Series [1] in a line: Induction of LDL uptake in human HepG2 cells incubated for 2 hrs in presence of 10 nM PCSK9 by fluorescent plate reader analysis (reference value: 51.69 +/- 15.30 %). Format: functional.
The nature of series [2]: Induction of LDLR expression in human HepG2 cells membrane in presence of 10 nM PCSK9 (reference value: 39.71 +/- 2.05%). Format: functional.
A short description of series [3]: Metabolic stability in mouse liver microsomes assessed as clearance per mg protein at 5 uM preincubated for 10 mins followed by UDPGA addition and measured upto 60 mins by LC-MS/MS analysis. Format: ADME, Microsome. Particulars: time < 70 min, read-out: CLH. The procedure, abridged:
(§1)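 Compound at 5 μM final, in duplicate, from a 1 mM DMSO solution. Pre-incubated 10 min at 37 °C with human or mouse liver microsomes (0.5 mg/mL) in 50 mM potassium phosphate pH 7.4 with 3 mM MgCl2. The reaction was started with an NADPH-regenerating mix plus UDPGA. Samples taken at 0–60 min were quenched in ACN and analysed by LC–MS/MS. A no-cofactor control was included; 7-ethoxycoumarin and 7-hydroxycoumarin served as references.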
For orientation: Liver microsomes are vesicles of endoplasmic reticulum, rich in cytochrome P450 enzymes.

A short description of series [4]: Metabolic stability in human liver microsomes assessed as clearance per mg protein at 5 uM preincubated for 10 mins followed by UDPGA addition and measured upto 60 mins by LC-MS/MS analysis. Format: ADME, Microsome. Particulars: time < 70 min, read-out: CLH. In outline:
as §1

In series [5] the target is Proprotein convertase subtilisin/kexin type 9 (Homo sapiens) (UniProt Q8NBP7). Put plainly: Inhibition of PCSK9 mediated epinephrine induced platelet aggregation in human platelet rich plasma assessed as prevention of AUC increase at 10 nM preincubated for 15 mins followed by PRP addition by light transmission aggregometry assay. The procedure, abridged: (§2)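 PRP from healthy donors (n = 5), prepared by centrifuging whole blood 10 min at 100g at room temperature without brakes. Recombinant PCSK9 (5 μg/mL) preincubated with compound for 15 min at room temperature, then added to PRP for 2 min at 37 °C. Aggregation triggered by subthreshold epinephrine (0.16 μM) and followed by light transmission aggregometry. Lag time and area under the curve were scored.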
Sequence of Proprotein convertase subtilisin/kexin type 9 (Homo sapiens) (Q8NBP7 31-152 limits assumed): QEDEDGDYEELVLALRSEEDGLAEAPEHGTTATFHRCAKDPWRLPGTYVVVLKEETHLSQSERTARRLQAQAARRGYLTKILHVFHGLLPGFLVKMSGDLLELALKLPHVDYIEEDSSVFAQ
Sequence of Proprotein convertase subtilisin/kexin type 9 (Homo sapiens) (Q8NBP7 153-692 limits assumed): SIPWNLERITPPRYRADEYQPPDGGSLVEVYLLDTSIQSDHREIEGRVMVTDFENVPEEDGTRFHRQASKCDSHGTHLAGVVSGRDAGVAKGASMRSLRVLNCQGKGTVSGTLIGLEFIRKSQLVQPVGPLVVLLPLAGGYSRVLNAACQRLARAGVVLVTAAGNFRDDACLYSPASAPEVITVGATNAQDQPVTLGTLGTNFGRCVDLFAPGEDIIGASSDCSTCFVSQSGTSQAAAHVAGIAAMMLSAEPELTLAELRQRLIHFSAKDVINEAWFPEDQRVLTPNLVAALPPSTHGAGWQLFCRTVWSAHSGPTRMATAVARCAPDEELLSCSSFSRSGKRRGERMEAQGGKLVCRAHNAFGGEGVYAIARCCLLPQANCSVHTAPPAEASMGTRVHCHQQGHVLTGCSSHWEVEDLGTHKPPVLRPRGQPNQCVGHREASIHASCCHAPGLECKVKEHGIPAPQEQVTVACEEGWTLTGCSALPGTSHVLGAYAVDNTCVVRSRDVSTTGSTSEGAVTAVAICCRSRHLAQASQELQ

For series [6] the target is unchanged. The series can be described thus: Inhibition of PCSK9 mediated epinephrine induced platelet aggregation in human platelet rich plasma assessed as prevention of lag time reduction at 10 nM preincubated for 15 mins followed by PRP addition by light transmission aggregometry assay. The procedure, abridged:
as §2

A short description of series [7]: Induction of LDL uptake in human HepG2 cells incubated for 2 hrs in presence of 1 nM PCSK9 by fluorescent plate reader analysis (reference value: 51.69 +/- 15.30 %). Format: functional.
Series [8] can be described thus: Induction of LDLR expression in human HepG2 cells membrane in presence of 1 nM PCSK9 (reference value: 39.71 +/- 2.05%). Format: functional.

In the case of `C#Cc1ncc(-c2ncc(-c3ccc4ccccc4c3)n2CCCC(C)(C)C)n1CCCCCNC`, the Activity entry with HepG2 was “Non-Toxic”; in series [1], 81.87%; in series [2], 91.1%.
Regarding `CCOc1ccc2ccc(=O)oc2c1` [ETHOXYCOUMARIN], the values for the microsomal CLint at 5 µM in [3] and in series [4] were 291 µL/min/mg and 46.1 µL/min/mg, respectively.
Regarding `CNCCCCCn1c(-c2ncc(-c3ccc4ccccc4c3)n2CCCC(C)(C)C)cnc1I`, the results for the Activity result (with HepG2; in series [7]; in series [8]) were “Non-Toxic”, 103.47% and 101.1%, respectively. Further, the inhibition entry in series [5] and in [6] was “Active” each time.
As for `O=c1ccc2ccc(O)cc2o1` [UMBELLIFERONE], the microsomal CLint at 5 µM in [3] came to 533 µL/min/mg; in series [4], 390 µL/min/mg.
